Experimental findings from ChEMBL document CHEMBL4304739, “Discovery of 3-(Indol-5-yl)-indazole Derivatives as Novel Myeloid Differentiation Protein 2/Toll-like Receptor 4 Antagonists for Treatment of Acute Lung Injury” (J Med Chem, 2019) are described below.

Data set [1] concerns the target Angiopoietin-1 receptor (Homo sapiens) (UniProt Q02763). Nature of the data set: Inhibition of wild-type human partial length TIE2 (N804 to T1112 residues) expressed in bacterial expression system at 1 uM by Kinomescan method. In outline: (§1)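 Single-concentration screen at 1 μM on the KINOMEscan panel (98 kinases), run by the platform provider. Results are given as percent of control: % Ctrl = [(test signal − positive control signal)/(negative control signal − positive control signal)] × 100. DMSO serves as negative control (100% Ctrl) and a control compound as positive control (0% Ctrl). Lower values mean stronger binding hits.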

Data set [2] has as its system Mus musculus. Nature of the data set: Antiinflammatory activity in LPS-induced C57BL/6 mouse model of acute lung injury assessed as suppression of neutrophil lung infiltration by measuring reduction in MPO activity at 5 to 10 mg/kg, iv pretreated for 15 mins followed by LPS stimulation and measured after 6 hrs. The data set is classed as functional, organism-based. In outline:
(§2)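 Male C57BL/6 mice (18−22 g; n=8 per group). Compound in 0.1% CMC-Na given by tail vein injection 15 min before intraperitoneal LPS (20 mg/kg); controls received saline. Mice were sacrificed 6 h after LPS, and serum and lung tissue were collected.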

The target of data set [3] is Tyrosine-protein kinase ABL1 (Homo sapiens) (UniProt P00519). The experiment in a line: Inhibition of wild-type human phosphorylated ABL1 (S229 to K512 residues) expressed in mammalian expression system at 1 uM by Kinomescan method. In outline: as §1
In data set [4] the target is Proto-oncogene tyrosine-protein kinase receptor Ret (Homo sapiens) (UniProt P07949). Nature of the data set: Inhibition of wild-type human partial length RET (E713 to D1014 residues) expressed in bacterial expression system at 1 uM by Kinomescan method. In outline: (§3)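 Binding-competition screen on the KINOMEscan platform, run by the provider, with the test compound at 1 μM. Readout is percent of control: (test signal − positive control signal)/(negative control signal − positive control signal) × 100. The DMSO negative control is set as 100% Ctrl and a control compound as 0% Ctrl. Lower values mean stronger hits.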

Data set [5] has as its target Focal adhesion kinase 1 (Homo sapiens) (UniProt Q05397). Nature of the data set: Inhibition of wild-type human partial length FAK (D402 to R696 residues) expressed in bacterial expression system at 1 uM by Kinomescan method. In outline:
as §3

In data set [6] the target is Aurora kinase B (Homo sapiens) (UniProt Q96GD4). Nature of the data set: Inhibition of wild-type human partial length AURKB (D25 to A303 residues) expressed in mammalian expression system at 1 uM by Kinomescan method. In outline:
as §3

For data set [7], the target named is Dual specificity tyrosine-phosphorylation-regulated kinase 1B (Homo sapiens) (UniProt Q9Y463). The experiment in a line: Inhibition of wild-type human full length DYRK1B (M1 to S629 residues) expressed in bacterial expression system at 1 uM by Kinomescan method. In outline: (§4)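 KINOMEscan competition binding screen at 1 μM compound. Results reported as % of control = (test − positive control)/(DMSO negative control − positive control) × 100, where lower values mean stronger hits.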

The target in data set [8] is Serine/threonine-protein kinase B-raf (Homo sapiens) (UniProt P15056). Nature of the data set: Inhibition of wild-type human partial length BRAF (S429 to E741 residues) expressed in mammalian expression system at 1 uM by Kinomescan method. In outline: as §3
Data set [9] has as its target Mitogen-activated protein kinase 3 (Homo sapiens) (UniProt P27361). Nature of the data set: Inhibition of wild-type human full length ERK1 (M1 to P379 residues) expressed in bacterial expression system at 1 uM by Kinomescan method. In outline: as §4
Data set [10] deals with MAP kinase-interacting serine/threonine-protein kinase 2 (Homo sapiens) (UniProt Q9HBH9). Nature of the data set: Inhibition of wild-type human partial length MKNK2 (G63 to S388 residues) expressed in mammalian expression system at 1 uM by Kinomescan method. In outline:
as §3

Data set [11] addresses Phosphatidylinositol 4,5-bisphosphate 3-kinase catalytic subunit gamma isoform (Homo sapiens) (UniProt P48736). Nature of the data set: Inhibition of wild-type human partial length PIK3CG (S144 to A1102 residues) expressed in mammalian expression system at 1 uM by Kinomescan method. In outline:
as §3

The target in data set [12] is Ephrin type-A receptor 2 (Homo sapiens) (UniProt P29317). Nature of the data set: Inhibition of wild-type human partial length EPHA2 (T593 to V891 residues) expressed in bacterial expression system at 1 uM by Kinomescan method. In outline:
as §3

The target of data set [13] is ALK tyrosine kinase receptor (Homo sapiens) (UniProt Q9UM73). The experiment in a line: Inhibition of wild-type human partial length ALK (I1088 to E1409 residues) expressed in mammalian expression system at 1 uM by Kinomescan method. In outline: as §3
The target of data set [14] is Tyrosine-protein kinase ZAP-70 (Homo sapiens) (UniProt P43403). The experiment in a line: Inhibition of wild-type human partial length ZAP70 (D20 to G299 residues) expressed in mammalian expression system at 1 uM by Kinomescan method. In outline: as §1
The target in data set [15] is cAMP-dependent protein kinase catalytic subunit alpha (Homo sapiens) (UniProt P17612). Nature of the data set: Inhibition of wild-type human partial length PKAC-alpha (G10 to F351 residues) expressed in bacterial expression system at 1 uM by Kinomescan method. In outline: as §3
Data set [16] concerns Mus musculus. Nature of the data set: Antiinflammatory activity in LPS-induced C57BL/6 mouse model of acute lung injury assessed as reduction in TNFalpha level at 5 to 10 mg/kg, iv pretreated for 15 mins followed by LPS stimulation and measured after 6 hrs by ELISA. The class given is functional, organism-based. In outline:
as §2
For orientation: ELISA stands for enzyme-linked immunosorbent assay.

In data set [17] the test system is Mus musculus. Nature of the data set: Antiinflammatory activity in LPS-induced C57BL/6 mouse model of acute lung injury assessed as reduction in IL6 mRNA level at 10 mg/kg, iv pretreated for 15 mins followed by LPS stimulation and measured after 6 hrs by SYBR green staining-based qRT-PCR analysis. The data set is classed as functional, organism-based. In outline: (§5)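 Total lung RNA extracted, with DNase I removal of residual DNA. Quantitative PCR with mouse gene primers; each gene normalized to β-actin. C57BL/6 mice given compound iv 15 min before intraperitoneal LPS (20 mg/kg) and killed at 6 h.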
Background: Quantitative PCR measures a nucleic acid by following its amplification.

Data set [18] has as its target Serine/threonine-protein kinase PLK1 (Homo sapiens) (UniProt P53350). Nature of the data set: Inhibition of wild-type human partial length PLK1 (A33 to F325 residues) expressed in mammalian expression system at 1 uM by Kinomescan method. In outline:
as §3

Data set [19] has as its system Mus musculus. Nature of the data set: Antiinflammatory activity in LPS-induced C57BL/6 mouse model of acute lung injury assessed as reduction in IL12 mRNA level at 10 mg/kg, iv pretreated for 15 mins followed by LPS stimulation and measured after 6 hrs by SYBR green staining-based qRT-PCR analysis. The data set is classed as functional, organism-based. In outline:
as §5

Data set [20] concerns Peritoneal macrophage. Nature of the data set: Cytotoxicity against ICR mouse peritoneal macrophages assessed as reduction in cell viability up to 20 uM measured after 24 hrs by MTT assay. The data set is classed as cell-based. In outline: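 Peritoneal macrophages from ICR mice, 2.0×10^4 cells/well in DMEM with 10% FBS. Cells exposed to compound for 24 h, then MTT (5 mg/ml in 0.9% NaCl) added for 4 h at 37 °C in 5% CO2. Absorbance read at 490 nm; final DMSO 0.1%.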

Data set [21] deals with SRSF protein kinase 3 (Homo sapiens) (UniProt Q9UPE1). Nature of the data set: Inhibition of wild-type human partial length SRPK3 (P41 to P567 residues) expressed in bacterial expression system at 1 uM by Kinomescan method. In outline:
as §1

Data set [22] addresses Protein kinase C epsilon type (Homo sapiens) (UniProt Q02156). Nature of the data set: Inhibition of wild-type human partial length PRKCE (A378 to P737 residues) expressed in mammalian expression system at 1 uM by Kinomescan method. In outline:
as §3

The source made the active and inactive calls. No cut-off for these calls is given here.

Chain of MAP kinase-interacting serine/threonine-protein kinase 2 (Homo sapiens) (Q9HBH9 whole entry, looked up, the tested form may be a part): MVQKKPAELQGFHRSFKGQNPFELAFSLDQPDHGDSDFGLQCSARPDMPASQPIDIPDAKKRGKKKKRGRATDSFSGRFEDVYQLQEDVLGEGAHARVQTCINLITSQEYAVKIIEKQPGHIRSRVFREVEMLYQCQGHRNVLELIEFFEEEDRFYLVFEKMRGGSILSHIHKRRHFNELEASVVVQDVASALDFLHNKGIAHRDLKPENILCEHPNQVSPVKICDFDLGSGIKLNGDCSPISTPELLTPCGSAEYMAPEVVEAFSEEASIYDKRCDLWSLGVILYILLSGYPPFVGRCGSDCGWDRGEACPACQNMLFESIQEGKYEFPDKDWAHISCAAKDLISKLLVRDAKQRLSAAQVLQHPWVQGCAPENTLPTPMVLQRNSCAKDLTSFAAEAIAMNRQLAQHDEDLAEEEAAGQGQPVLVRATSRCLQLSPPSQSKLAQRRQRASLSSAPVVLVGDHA
Chain of Tyrosine-protein kinase ZAP-70 (Homo sapiens) (P43403 whole entry, the tested form may be a part): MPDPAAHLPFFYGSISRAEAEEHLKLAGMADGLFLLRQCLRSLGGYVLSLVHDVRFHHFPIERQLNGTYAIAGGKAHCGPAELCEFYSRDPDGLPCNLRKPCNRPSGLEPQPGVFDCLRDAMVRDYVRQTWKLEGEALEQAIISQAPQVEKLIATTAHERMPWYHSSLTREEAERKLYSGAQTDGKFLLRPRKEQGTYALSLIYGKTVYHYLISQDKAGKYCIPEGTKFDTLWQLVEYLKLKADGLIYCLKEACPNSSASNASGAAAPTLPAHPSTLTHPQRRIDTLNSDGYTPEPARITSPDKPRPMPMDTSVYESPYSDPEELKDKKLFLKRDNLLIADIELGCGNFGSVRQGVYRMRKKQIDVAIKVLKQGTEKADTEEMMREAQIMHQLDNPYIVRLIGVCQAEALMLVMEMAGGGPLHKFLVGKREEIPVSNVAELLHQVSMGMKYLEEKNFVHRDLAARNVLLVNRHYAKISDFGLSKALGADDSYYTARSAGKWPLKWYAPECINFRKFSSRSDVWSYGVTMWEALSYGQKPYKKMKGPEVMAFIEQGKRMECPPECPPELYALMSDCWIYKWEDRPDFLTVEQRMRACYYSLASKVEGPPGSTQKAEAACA
Chain of Aurora kinase B (Homo sapiens) (Q96GD4 whole entry, the tested form may be a part): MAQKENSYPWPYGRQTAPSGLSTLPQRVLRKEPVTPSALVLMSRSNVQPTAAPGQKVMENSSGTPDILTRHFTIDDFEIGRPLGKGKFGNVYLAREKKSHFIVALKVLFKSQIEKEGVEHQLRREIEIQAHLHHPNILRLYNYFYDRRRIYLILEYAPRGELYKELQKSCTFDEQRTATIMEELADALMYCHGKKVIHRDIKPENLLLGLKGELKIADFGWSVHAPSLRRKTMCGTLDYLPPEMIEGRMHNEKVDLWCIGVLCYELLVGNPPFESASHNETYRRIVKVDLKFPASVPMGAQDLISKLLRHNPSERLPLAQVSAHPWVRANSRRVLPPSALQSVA
Chain of Angiopoietin-1 receptor (Homo sapiens) (Q02763 whole entry, the tested form may be a part): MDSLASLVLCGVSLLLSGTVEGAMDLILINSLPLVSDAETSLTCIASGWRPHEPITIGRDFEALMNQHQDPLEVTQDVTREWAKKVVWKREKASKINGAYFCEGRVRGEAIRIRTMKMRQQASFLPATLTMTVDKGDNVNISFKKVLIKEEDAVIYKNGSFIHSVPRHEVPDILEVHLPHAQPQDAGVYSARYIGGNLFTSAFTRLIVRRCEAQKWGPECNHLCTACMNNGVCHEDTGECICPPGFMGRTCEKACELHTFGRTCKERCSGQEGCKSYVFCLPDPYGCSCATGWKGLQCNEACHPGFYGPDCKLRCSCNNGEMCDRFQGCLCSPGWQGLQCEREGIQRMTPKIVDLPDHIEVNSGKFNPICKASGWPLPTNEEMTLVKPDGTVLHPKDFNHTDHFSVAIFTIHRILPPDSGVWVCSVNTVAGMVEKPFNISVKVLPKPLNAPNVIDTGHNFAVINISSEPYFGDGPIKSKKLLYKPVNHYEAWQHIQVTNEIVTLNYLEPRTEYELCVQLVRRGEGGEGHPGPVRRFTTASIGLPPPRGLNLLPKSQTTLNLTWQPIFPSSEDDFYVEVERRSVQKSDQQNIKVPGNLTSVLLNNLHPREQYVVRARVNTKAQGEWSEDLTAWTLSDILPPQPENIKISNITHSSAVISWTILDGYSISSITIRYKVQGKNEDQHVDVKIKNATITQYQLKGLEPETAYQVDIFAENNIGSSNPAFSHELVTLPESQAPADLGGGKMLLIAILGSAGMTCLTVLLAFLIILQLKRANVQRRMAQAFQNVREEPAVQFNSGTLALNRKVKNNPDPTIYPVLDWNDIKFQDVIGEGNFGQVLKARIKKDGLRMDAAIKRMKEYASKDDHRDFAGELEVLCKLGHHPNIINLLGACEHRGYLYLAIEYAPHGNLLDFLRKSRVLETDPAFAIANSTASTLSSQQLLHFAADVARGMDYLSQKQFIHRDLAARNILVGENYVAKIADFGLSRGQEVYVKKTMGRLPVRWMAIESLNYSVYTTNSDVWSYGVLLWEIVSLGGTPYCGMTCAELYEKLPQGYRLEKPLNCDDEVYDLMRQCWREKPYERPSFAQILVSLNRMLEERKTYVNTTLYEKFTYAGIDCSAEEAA
Chain of Tyrosine-protein kinase ABL1 (Homo sapiens) (P00519 whole entry, the tested form may be a part): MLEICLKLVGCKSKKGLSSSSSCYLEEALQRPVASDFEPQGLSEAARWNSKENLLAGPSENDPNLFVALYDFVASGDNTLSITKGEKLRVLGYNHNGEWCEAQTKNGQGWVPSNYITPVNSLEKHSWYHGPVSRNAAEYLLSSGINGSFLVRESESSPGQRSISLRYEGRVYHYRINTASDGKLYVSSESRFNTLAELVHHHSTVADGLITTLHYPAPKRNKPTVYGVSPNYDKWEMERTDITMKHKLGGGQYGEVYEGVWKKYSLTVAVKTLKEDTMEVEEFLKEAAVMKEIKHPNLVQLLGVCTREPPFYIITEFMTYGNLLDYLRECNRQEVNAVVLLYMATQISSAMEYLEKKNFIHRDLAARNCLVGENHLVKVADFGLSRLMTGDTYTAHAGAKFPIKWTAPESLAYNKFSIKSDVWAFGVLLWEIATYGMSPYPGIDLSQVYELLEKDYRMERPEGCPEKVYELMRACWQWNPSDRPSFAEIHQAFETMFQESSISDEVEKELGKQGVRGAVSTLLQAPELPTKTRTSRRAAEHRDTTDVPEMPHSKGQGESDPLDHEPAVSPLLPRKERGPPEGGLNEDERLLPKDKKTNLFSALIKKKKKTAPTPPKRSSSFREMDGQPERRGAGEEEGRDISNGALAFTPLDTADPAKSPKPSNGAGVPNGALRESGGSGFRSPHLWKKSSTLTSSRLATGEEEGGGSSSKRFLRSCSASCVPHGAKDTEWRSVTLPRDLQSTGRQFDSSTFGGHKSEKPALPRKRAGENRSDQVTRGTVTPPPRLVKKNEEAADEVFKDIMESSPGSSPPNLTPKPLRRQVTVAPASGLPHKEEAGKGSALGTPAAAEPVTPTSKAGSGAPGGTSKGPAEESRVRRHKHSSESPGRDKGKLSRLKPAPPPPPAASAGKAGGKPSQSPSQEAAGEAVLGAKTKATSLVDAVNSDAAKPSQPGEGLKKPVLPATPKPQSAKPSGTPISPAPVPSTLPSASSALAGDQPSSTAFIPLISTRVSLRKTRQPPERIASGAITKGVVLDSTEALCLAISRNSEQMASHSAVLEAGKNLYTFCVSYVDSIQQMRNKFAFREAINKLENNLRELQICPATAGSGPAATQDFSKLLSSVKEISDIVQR
Chain of Mitogen-activated protein kinase 3 (Homo sapiens) (P27361 whole entry, the tested form may be a part): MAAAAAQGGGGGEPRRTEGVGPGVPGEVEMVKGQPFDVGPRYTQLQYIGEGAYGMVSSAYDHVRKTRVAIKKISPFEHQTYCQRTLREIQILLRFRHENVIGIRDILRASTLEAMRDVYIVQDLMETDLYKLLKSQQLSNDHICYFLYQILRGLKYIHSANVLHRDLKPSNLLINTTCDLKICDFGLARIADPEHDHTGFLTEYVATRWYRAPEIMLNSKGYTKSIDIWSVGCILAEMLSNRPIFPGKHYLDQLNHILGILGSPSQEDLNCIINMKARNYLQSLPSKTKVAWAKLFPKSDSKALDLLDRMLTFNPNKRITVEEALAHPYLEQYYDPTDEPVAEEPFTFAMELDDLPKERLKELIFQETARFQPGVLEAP
Chain of Ephrin type-A receptor 2 (Homo sapiens) (P29317 whole entry, the tested form may be a part): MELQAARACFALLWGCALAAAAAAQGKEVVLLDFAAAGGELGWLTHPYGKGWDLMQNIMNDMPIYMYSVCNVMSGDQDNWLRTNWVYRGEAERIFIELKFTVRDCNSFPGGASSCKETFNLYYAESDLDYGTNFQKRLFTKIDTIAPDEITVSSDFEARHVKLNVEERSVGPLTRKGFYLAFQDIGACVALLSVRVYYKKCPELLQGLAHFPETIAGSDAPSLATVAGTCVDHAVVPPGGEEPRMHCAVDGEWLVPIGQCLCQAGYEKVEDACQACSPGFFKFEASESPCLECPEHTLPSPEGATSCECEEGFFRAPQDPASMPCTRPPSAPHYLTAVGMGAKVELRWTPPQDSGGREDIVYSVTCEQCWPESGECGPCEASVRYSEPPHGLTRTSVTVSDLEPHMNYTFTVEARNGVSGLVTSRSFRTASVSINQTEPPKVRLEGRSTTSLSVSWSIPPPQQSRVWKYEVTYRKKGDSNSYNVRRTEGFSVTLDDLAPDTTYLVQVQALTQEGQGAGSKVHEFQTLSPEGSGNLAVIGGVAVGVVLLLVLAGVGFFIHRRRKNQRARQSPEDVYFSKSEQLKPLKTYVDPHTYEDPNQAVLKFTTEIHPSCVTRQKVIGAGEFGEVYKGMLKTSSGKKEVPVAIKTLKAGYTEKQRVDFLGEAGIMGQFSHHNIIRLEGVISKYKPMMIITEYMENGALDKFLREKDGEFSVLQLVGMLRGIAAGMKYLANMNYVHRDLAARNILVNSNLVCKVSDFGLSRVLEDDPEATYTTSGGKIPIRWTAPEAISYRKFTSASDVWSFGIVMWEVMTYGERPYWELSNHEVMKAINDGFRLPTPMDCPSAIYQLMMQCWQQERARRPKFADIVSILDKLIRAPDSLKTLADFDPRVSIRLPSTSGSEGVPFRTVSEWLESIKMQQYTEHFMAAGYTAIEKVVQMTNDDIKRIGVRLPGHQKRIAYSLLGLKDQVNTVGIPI

With `O=C(Nc1ccc2[nH]nc(-c3ccc4[nH]ccc4c3)c2c1)c1c(Cl)cccc1Cl`, the inhibition entry in data set [1], in [3], in data set [4], in [5], in data set [6] and in data set [7] was “inactive” throughout. For the same compound, the inhibition result in data set [8], in [9], in data set [10], in data set [11], in data set [12] and in [13] was “inactive” throughout. Besides, the inhibition result in data set [14], in data set [15], in data set [18], in data set [21] and in data set [22] was “inactive” throughout. For the same compound, the outcome in data set [2], in [16], in data set [17] and in data set [19] was Active. In addition, the Activity result in [20] is listed as “Non-Toxic”.
